Most compounds without a hit are left out; they make up all but 3.4% or so of the library.
rRNA inh HTS = selective bacterial rRNA inhibition in E. coli; AID 720706; GFP signal change (wild-type ribosome), % (no concentration beside the values); 350,000 compounds, 1.6% hits; E. coli WT GFP vs humanized-ribosome RFP mutants, fluorescence, 24 h; stronger effect = lower value; DMSO median 0, no signal -100;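 active means significant combined selectivity score with lowered wild-type GFP, culture density cut under 30%, mutant RFP and density less affected; inactive means any of these conditions unmet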
S100A4 MyoIIA = S100A4-myosin IIA interaction inhibition. P26447. S100A4/TAMRA-MyoIIA peptide fluorescence polarization. inhibition, % at 10.7 µM. 360,000 compounds, 0.14% hits;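 active means mean inhibition of at least 70% across replicates, with every replicate also reaching that level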
Target sequence (P26447 whole entry, looked up): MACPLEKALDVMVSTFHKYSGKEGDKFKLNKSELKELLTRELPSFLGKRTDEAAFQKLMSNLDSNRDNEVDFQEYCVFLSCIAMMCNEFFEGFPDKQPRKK
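assay system = human S100A4 monomer with TAMRA-labelled myosin IIA peptide | also added = labelled myosin peptide probe, 5 nM | incubation = 5 min between mix addition and reading | control set = DMSO and TFP controls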
MLL AF4-AF9 inh = MLL-AF4/AF9 protein interaction inhibition; P42568; AlphaScreen, biotin-AF4 peptide binding to FLAG-AF9; inhibition, % at 10 µM; 350,000 compounds, 0.47% hits; AID 651704;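 active means every replicate reaching a set inhibition limit, whatever the replicate mean, cut at about 25% in these data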;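 further: 0% = plate neutral control median and 100% = total signal loss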
SIRT5 inh = inhibitors of human sirtuin-5 desuccinylase | Purified SirT5, succinyl-peptide AMC, trypsin-coupled fluorescence | inhibition, % at 15 µM | 330,000 compounds, 1.1% hits | Q9NXA8; in the data active means inhibition above about 15%
Target sequence (Q9NXA8 whole entry, looked up): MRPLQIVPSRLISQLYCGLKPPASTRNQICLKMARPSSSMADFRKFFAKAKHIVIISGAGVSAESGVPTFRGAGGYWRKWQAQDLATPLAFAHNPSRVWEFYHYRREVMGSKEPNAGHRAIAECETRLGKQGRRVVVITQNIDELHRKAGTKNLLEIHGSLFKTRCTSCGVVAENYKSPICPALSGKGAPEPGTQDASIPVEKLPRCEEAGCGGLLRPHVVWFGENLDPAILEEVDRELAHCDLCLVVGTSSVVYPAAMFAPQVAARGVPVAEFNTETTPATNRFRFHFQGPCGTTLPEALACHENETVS
E-sel inducer = induces E-selectin expression in human endothelial cells; P16581; HUVEC E-selectin immunofluorescence imaging; normalized: neutral wells 0, TNF-alpha wells 100; activation, % at 7.58 µM; 260,000 compounds, 0.37% hits; AID 686992;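 active means mean E-selectin-positive cell signal at least 10% of the positive control, reached in at least 60% of replicates, without over 20% cell loss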
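System: HUVEC / Compound: single concentration / Signal: immunofluorescence imaging / Read-out: percent E-selectin-positive cells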
ERAP1 inh = inhibitors of human ERAP1 aminopeptidase. Q9NZ08. recombinant ERAP1, Leu-AMC fluorescence, 60 min. inhibition, % at 10.7 µM. 340,000 compounds, 0.15% hits. AID 652197;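 active means mean replicate inhibition of at least 30%, or all replicates individually reaching that 30% level; inactive means mean below 30% and not every replicate reaching it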;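 further: 0% = neutral control wells and 100% = L-leucinethiol positive control wells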
Active calls of the source: *.

How did C[C@@H]1CCCCO[C@@H](CN(C)Cc2ccc(Cl)c(Cl)c2)[C@@H](C)CN([C@H](C)CO)C(=O)c2cc(NC(=O)c3ccncc3)ccc2O1 do in these assays?
rRNA inh HTS: 1.8; S100A4 MyoIIA: 2.0; MLL AF4-AF9 inh: 2.9; SIRT5 inh: 15.1*; E-sel inducer: 0.1; ERAP1 inh: -1.9

Results for CCOC(=O)c1c(C)n(-c2ccc(C)cc2)c2ccc(OCC(O)CN3CCN(C)CC3)cc12 (centres undefined) ?
rRNA inh HTS: -59.9; S100A4 MyoIIA: 2.0; MLL AF4-AF9 inh: 41.1*; SIRT5 inh: -1.7; ERAP1 inh: 1.3

Results for COCC#Cc1cnc2c(c1)C(=O)N([C@@H](C)CO)C[C@@H](C)[C@@H](CN(C)C(=O)c1ccc(F)cc1)O2 ?
rRNA inh HTS: 1.4; S100A4 MyoIIA: 25.2; MLL AF4-AF9 inh: -2.1; SIRT5 inh: 31.2*; E-sel inducer: -0.2; ERAP1 inh: 0.5

Results for CN(C)CC(=O)N1[C@H](CO)[C@@H](c2ccccc2)C12CN(Cc1cc(F)ccc1F)C2 ?
rRNA inh HTS: -0.4; S100A4 MyoIIA: 5.5; MLL AF4-AF9 inh: 4.8; SIRT5 inh: 11.4; E-sel inducer: 0.3; ERAP1 inh: -1.2

How did Cc1ccc(CSCC(=O)NCc2cccnc2)cc1 do in these assays?
rRNA inh HTS: -11.6; S100A4 MyoIIA: 0.1; MLL AF4-AF9 inh: 1.9; SIRT5 inh: -2.7; ERAP1 inh: 3.8

How did Oc1ccc2ccccc2c1C=Nc1ccccc1Br do in these assays?
rRNA inh HTS: 7.3; S100A4 MyoIIA: 0.4; MLL AF4-AF9 inh: -1.8; SIRT5 inh: 0.1; E-sel inducer: 0.4; ERAP1 inh: 0.4

How did CN(C)C(=O)c1cccc(-c2ccc3c(c2)[C@H]2[C@H](CCN2C(=O)c2ccccc2F)[C@H](CO)N3)c1 do in these assays?
rRNA inh HTS: -6.8; S100A4 MyoIIA: 5.4; MLL AF4-AF9 inh: -3.4; SIRT5 inh: 0.4; E-sel inducer: -0.6; ERAP1 inh: -2.6

What do the screens show for `O=C(C[C@H]1C[C@@H]2c3cc(NC(=O)CC4CC4)ccc3O[C@@H]2[C@H](CO)O1)NCCN1CCCCC1`?
rRNA inh HTS: 9.4; S100A4 MyoIIA: -2.1; MLL AF4-AF9 inh: 0.7; SIRT5 inh: 1.1; E-sel inducer: -0.4; ERAP1 inh: 10.0

What do the screens show for `Nc1ccc(N(CCO)CCO)cc1`?
rRNA inh HTS: 21.7; S100A4 MyoIIA: 29.2; MLL AF4-AF9 inh: -3.3; SIRT5 inh: -1.1; E-sel inducer: -0.1; ERAP1 inh: -2.7

What do the screens show for `CCS(=O)(=O)N1CCCCN2[C@H](CO)[C@@H](c3ccc(-c4ccc(C#N)cc4)cc3)[C@H]2C1`?
rRNA inh HTS: -0.4; S100A4 MyoIIA: 15.2; MLL AF4-AF9 inh: 7.8; SIRT5 inh: 6.0; E-sel inducer: -0.4; ERAP1 inh: 4.6

Results for CCN(C(=O)COC(=O)c1cc(-c2ccccc2)nn1-c1ccccc1)C1CCS(=O)(=O)C1 (centres undefined) ?
rRNA inh HTS: -30.5*; S100A4 MyoIIA: 3.9; MLL AF4-AF9 inh: -2.3; SIRT5 inh: -2.1; E-sel inducer: 0.7; ERAP1 inh: 2.1

How did COc1cccc(CCC(=O)N2CCC(n3nccc3NC(=O)CC(C)C)CC2)c1 do in these assays?
rRNA inh HTS: 0.4; S100A4 MyoIIA: -0.6; MLL AF4-AF9 inh: -1.4; SIRT5 inh: -1.0; E-sel inducer: 39.2*; ERAP1 inh: -4.3

What do the screens show for `COCC(=O)Nc1ccc2c(c1)[C@H]1C[C@H](CC(=O)NCc3ccc(Cl)cc3)O[C@@H](CO)[C@H]1O2`?
rRNA inh HTS: -1.3; E-sel inducer: -0.6

How did O=C(Nc1ccc(C(F)(F)F)cc1)N[C@H]1C=C[C@@H](CC(=O)N2CCCCC2)O[C@@H]1CO do in these assays?
rRNA inh HTS: -3.5; S100A4 MyoIIA: 127.9*; MLL AF4-AF9 inh: 1.7; SIRT5 inh: 5.4; E-sel inducer: -0.2; ERAP1 inh: 1.0

What do the screens show for `COc1ccccc1CNC(=O)C(NS(=O)(=O)c1cccc2nsnc12)C(C)C` (centres undefined)?
rRNA inh HTS: 4.9; S100A4 MyoIIA: 4.5; MLL AF4-AF9 inh: 4.5; SIRT5 inh: 19.2*; E-sel inducer: -0.2

Results for NS(=O)(=O)c1ccc2c(c1)C(=NO)c1cc(S(N)(=O)=O)ccc1-2 ?
rRNA inh HTS: -9.6; S100A4 MyoIIA: -6.7; MLL AF4-AF9 inh: 2.6; SIRT5 inh: 0.1; E-sel inducer: 0.0; ERAP1 inh: 1.8

How did CN1C(=CC=C2C=C(I)C(=O)C(I)=C2)C(C)(C)c2ccccc21 do in these assays?
rRNA inh HTS: 1.9; S100A4 MyoIIA: -0.7; MLL AF4-AF9 inh: -1.8; SIRT5 inh: 1.6; E-sel inducer: 163.2*

How did Cc1cc([N+](=O)[O-])nn1CC(=O)NCCCN1CCOCC1 do in these assays?
rRNA inh HTS: -11.4; S100A4 MyoIIA: -1.5; MLL AF4-AF9 inh: 0.0; SIRT5 inh: 0.0; E-sel inducer: 26.7*; ERAP1 inh: 2.0

What do the screens show for `Nc1ccc(/C=C/C(=O)c2cccs2)cc1`?
rRNA inh HTS: -13.2; S100A4 MyoIIA: -13.5; MLL AF4-AF9 inh: -5.0; SIRT5 inh: -1.1; E-sel inducer: -0.2; ERAP1 inh: 0.1

What do the screens show for `O=C(Nc1nc2ccc(F)cc2s1)C1=COCCO1`?
rRNA inh HTS: -20.1*; S100A4 MyoIIA: 3.2; MLL AF4-AF9 inh: -17.7; SIRT5 inh: -1.5; E-sel inducer: 1.7; ERAP1 inh: 6.4

How did Cc1ccc(OCCN2CCOCC2)cc1C do in these assays?
rRNA inh HTS: 12.0; S100A4 MyoIIA: 1.6; MLL AF4-AF9 inh: -2.0; SIRT5 inh: -1.9; E-sel inducer: 0.1; ERAP1 inh: 0.7

What do the screens show for `COc1ccc(S(=O)(=O)N(C)C[C@@H]2Oc3ccc(NC(=O)Nc4cccc5ccccc45)cc3CC(=O)N([C@H](C)CO)C[C@@H]2C)cc1`?
rRNA inh HTS: 5.3; S100A4 MyoIIA: 1.7; MLL AF4-AF9 inh: 4.5; SIRT5 inh: 4.6; E-sel inducer: inconclusive; ERAP1 inh: 0.6

What do the screens show for `O=C(/C=C/c1ccccc1)Nc1cccc(S(=O)(=O)Nc2ccccc2F)c1`?
rRNA inh HTS: -4.4; S100A4 MyoIIA: 17.5; MLL AF4-AF9 inh: 2.5; SIRT5 inh: 25.3*; E-sel inducer: 0.4; ERAP1 inh: 0.1
